Values after ≈ are worked out from the molar mass of the structure shown. Where two headings read alike, the source gives them in different places. Marks after values point to notes of the source that are not given here.
Assays:
[1] = system: MRC-5 (human lung fibroblast) cells; assay: Trypan blue dye exclusion assay, MRC-5 cells; format: cell-based
In short: (§1)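 Cells were seeded at 5,000/well for 24 h: MRC-5 in EMEM and A549 in F-12K, each with 10% FBS. They were then given test compound (50, 100, 150 μg/mL), cisplatin (0.5, 1, 2 μg/mL) or 0.5% DMSO control for 24–72 h at 37 °C, 5% CO2. After trypsinisation, viable cells were counted by trypan blue exclusion on a hemocytometer (quadruplicate wells). IC50 came from growth curves. At least three repeats.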

[2] = system: A549 (human lung carcinoma) cells; assay: Trypan blue dye exclusion assay, A549 cells; format: cell-based
In short: as §1

A549 cells [3] = assay: Matrigel invasion assay; format: cell-based, human
In short: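 Matrigel was diluted in cold serum-free medium and gelled overnight at 37 °C in Transwell upper chambers. A549 cells were added in serum-free medium with test compound (0–150 μg/mL) or cisplatin (1 μg/mL), with 10% FBS below as chemoattractant, for 24 and 48 h at 37 °C. Invaded cells were fixed (3.7% paraformaldehyde, methanol), stained with crystal violet and counted in five fields. % invasion was set against uncoated membrane. Three repeats.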

[4] = system: MRC-5 (human lung fibroblast) cells; assay: MTS cell viability assay, MRC-5 cells; format: cell-based
A549 cells [5] = assay: Scratch assay of cell migration; format: cell-based, human
In short: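 A549 monolayers were grown to 90–100% confluence in 24 h, scratched with a pipette tip and washed with PBS; initial gap width was measured at ×400. Cells were then kept in serum-free medium with test compound (0–150 μg/mL) or cisplatin (1 μg/mL) at 37 °C, 5% CO2. Gap widths were read by phase-contrast at each time point to 72 h, giving % wound closure. Three repeats.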

[6] = system: A549 (human lung carcinoma) cells; assay: MTS cell viability assay, A549 cells; format: cell-based; conditions: for viability at 50 µg/mL / viability at 100 µg/mL / viability at 150 µg/mL: read-out: Cell viability (%)
[7] = MTS cell viability assay, MRC-5 cells; format: cell-based, human; conditions: human, MRC-5 lung fibroblast cells

For `N.N.[Cl][Pt][Cl]` [DDP, cis-diamminedichloroplatinum II], the Number of cells ([1]; MRC-5, 0.5 μg/mL, 24 h) was 13,900 ± 302^b, the Number of cells ([1]; MRC-5, 0.5 μg/mL, 48 h) was 15,666 ± 418^a,b and the Number of cells ([1]; MRC-5, 0.5 μg/mL, 72 h) was 21,100 ± 488^a,b. For the same molecule, the Number of cells ([1]; MRC-5, 1 μg/mL, 24 h) was 13,516 ± 414, the Number of cells ([1]; MRC-5, 1 μg/mL, 48 h) was 15,400 ± 347^a,b and the Number of cells ([1]; MRC-5, 1 μg/mL, 72 h) was 20,500 ± 465^a,b. For the same molecule, the Number of cells ([1]; MRC-5, 2 μg/mL, 24 h) was 12,933 ± 396^a, the Number of cells ([1]; MRC-5, 2 μg/mL, 48 h) was 14,933 ± 292^b and the Number of cells ([1]; MRC-5, 2 μg/mL, 72 h) was 19,666 ± 389^a,b. For the same molecule, the Number of cells ([2]; A549, 0.5 μg/mL, 24 h) was 14,000± 310^a,b, the Number of cells ([2]; A549, 0.5 μg/mL, 48 h) was 14,050 ± 523^a,b and the Number of cells ([2]; A549, 0.5 μg/mL, 72 h) was 16,666 ± 420^b. For the same molecule, the Number of cells ([2]; A549, 1 μg/mL, 24 h) was 11,250± 545^a,b, the Number of cells ([2]; A549, 1 μg/mL, 48 h) was 11,616 ± 590^a,b and the Number of cells ([2]; A549, 1 μg/mL, 72 h) was 12,833 ± 564^a,b. For the same molecule, the Number of cells ([2]; A549, 2 μg/mL, 24 h) was 8,583± 589^a,b, the Number of cells ([2]; A549, 2 μg/mL, 48 h) was 9,833 ± 650^a,b and the Number of cells ([2]; A549, 2 μg/mL, 72 h) was 8,983 ± 310^a,b. The “Invasion (%)” value (A549 cells [3]; A549, 0.5 μg/mL, 24 h) was 29.01 ± 4.99^a,b %, the “Invasion (%)” value (A549 cells [3]; A549, 0.5 μg/mL, 48 h) was 18.62 ± 3.11^a,b % and the “Invasion (%)” value (A549 cells [3]; A549, 1 μg/mL, 24 h) was 26.12 ± 4.22^a,b %. For the same molecule, the “Invasion (%)” value (A549 cells [3]; A549, 1 μg/mL, 48 h) was 16.13 ± 2.66^a,b %, the “Invasion (%)” value (A549 cells [3]; A549, 2 μg/mL, 24 h) was 20.91 ± 2.05^a,b % and the “Invasion (%)” value (A549 cells [3]; A549, 2 μg/mL, 48 h) was 14.42 ± 1.57^a,b %. For the same molecule, the “IC50 values, MRC-5 cells” value ([4]; MTS assay, 72-h) was > 2 µg/mL, the “Gap closure (%)” value (A549 cells [5]; A549, 0.5 μg/mL, 0 h) was 0% and the “Gap closure (%)” value (A549 cells [5]; A549, 0.5 μg/mL, 24 h) was 3.09 ± 0.25^a,b %. For the same molecule, the “Gap closure (%)” value (A549 cells [5]; A549, 0.5 μg/mL, 48 h) was 4.36 ± 0.60^a %, the “Gap closure (%)” value (A549 cells [5]; A549, 0.5 μg/mL, 72 h) was 4.77 ± 0.19^a % and the “Gap closure (%)” value (A549 cells [5]; A549, 1 μg/mL, 0 h) was 0%. For the same molecule, the “Gap closure (%)” value (A549 cells [5]; A549, 1 μg/mL, 24 h) was 2.52 ± 0.16^a,b %, the “Gap closure (%)” value (A549 cells [5]; A549, 1 μg/mL, 48 h) was 3.18 ± 0.04^a,b % and the “Gap closure (%)” value (A549 cells [5]; A549, 1 μg/mL, 72 h) was 3.55 ± 0.42^a %. The “Gap closure (%)” value (A549 cells [5]; A549, 2 μg/mL, 0 h) was 0%, the “Gap closure (%)” value (A549 cells [5]; A549, 2 μg/mL, 24 h) was 2.38 ± 0.06^a,b % and the “Gap closure (%)” value (A549 cells [5]; A549, 2 μg/mL, 48 h) was 2.92 ± 0.04^a,b %. The “Gap closure (%)” value (A549 cells [5]; A549, 2 μg/mL, 72 h) was 3.53 ± 0.16^a,b %.
In the case of `COc1ccc(-c2cc(=O)c3c(O)cc(O[C@@H]4O[C@H](CO[C@@H]5O[C@@H](C)[C@H](O)[C@@H](O)[C@H]5O)[C@@H](O)[C@H](O)[C@H]4O)cc3o2)cc1O` [Diosmin, diosmin], the IC50 ([1]; Homo sapiens, MRC5, 72 h, read-out: IC50 value, MRC-5 cells) is reported as > 150 µg/mL, the Number of cells ([1]; MRC-5, 50 μg/mL, 24 h) is reported as 11,666± 387^a,b and the Number of cells ([1]; MRC-5, 50 μg/mL, 48 h) is reported as 14,583 ± 489^b. The Number of cells ([1]; MRC-5, 50 μg/mL, 72 h) was 19,583 ± 405^a,b, the Number of cells ([1]; MRC-5, 100 μg/mL, 24 h) was 9,583 ± 463^a,b and the Number of cells ([1]; MRC-5, 100 μg/mL, 48 h) was 12,083 ± 723^a. The Number of cells ([1]; MRC-5, 100 μg/mL, 72 h) was 17,500 ± 456^a,b, the Number of cells ([1]; MRC-5, 150 μg/mL, 24 h) was 6,666± 709^a,b and the Number of cells ([1]; MRC-5, 150 μg/mL, 48 h) was 10,000 ± 630^a,b. For the same molecule, the Number of cells ([1]; MRC-5, 150 μg/mL, 72 h) was 15,833 ± 544^a,b, the Number of cells ([2]; A549, 50 μg/mL, 24 h) was 13,333± 444^a,b and the Number of cells ([2]; A549, 50 μg/mL, 48 h) was 18,333 ± 510^b. For the same molecule, the Number of cells ([2]; A549, 50 μg/mL, 72 h) was 26,250 ± 392^a,b, the Number of cells ([2]; A549, 100 μg/mL, 24 h) was 10,833± 487^a,b and the Number of cells ([2]; A549, 100 μg/mL, 48 h) was 13,750 ± 538^a,b. The Number of cells ([2]; A549, 100 μg/mL, 72 h) was 18,750 ± 426^a,b, the Number of cells ([2]; A549, 150 μg/mL, 24 h) was 6,666± 539^a,b and the Number of cells ([2]; A549, 150 μg/mL, 48 h) was 8,750 ± 572^a,b. The Number of cells ([2]; A549, 150 μg/mL, 72 h) was 11,250 ± 559^a,b, the IC50 ([2]; Homo sapiens, A549, 72 h, read-out: IC50 values, A549 cells) was 97.7 ± 4.23 µg/mL (≈ 160 µM) and the “Invasion (%)” value (A549 cells [3]; A549, 50 μg/mL, 24 h) was 43.51 ± 2.39^a,b %. For the same molecule, the “Invasion (%)” value (A549 cells [3]; A549, 50 μg/mL, 48 h) was 38.05 ± 5.14^a,b %, the “Invasion (%)” value (A549 cells [3]; A549, 100 μg/mL, 24 h) was 38.60 ± 3.31^a,b % and the “Invasion (%)” value (A549 cells [3]; A549, 100 μg/mL, 48 h) was 31.39 ± 2.71^a,b %. For the same molecule, the “Invasion (%)” value (A549 cells [3]; A549, 150 μg/mL, 24 h) was 34.79 ± 3.59^a,b %, the “Invasion (%)” value (A549 cells [3]; A549, 150 μg/mL, 48 h) was 27.60 ± 1.62^a,b % and the “Invasion (%)” value (A549 cells [3]; A549, 150 μg/mL, 48 h, listed as diosmin) was 27.60 ± 1.62%. The viability at 50 µg/mL ([6]; A549, 24 h) was 72.3 ± 3.23%, the viability at 100 µg/mL ([6]; A549, 24 h) was 61.6 ± 4.07% and the viability at 150 µg/mL ([6]; A549, 24 h) was 45.6 ± 4.59%. It also gave a viability at 50 µg/mL ([6]; A549, 48 h) of 71.1 ± 1.37%, a viability at 100 µg/mL ([6]; A549, 48 h) of 57.6 ± 5.15% and a viability at 150 µg/mL ([6]; A549, 48 h) of 47.3 ± 6.78%. The viability at 50 µg/mL ([6]; A549, 72 h) was 54.9 ± 3.43%, the viability at 100 µg/mL ([6]; A549, 72 h) was 50.7 ± 1.19% and the viability at 150 µg/mL ([6]; A549, 72 h) was 35.6 ± 5.95%. It also gave an IC50 ([6]; A549, 72 h, read-out: IC50 values, A549 cells) of 106 ± 3.52 µg/mL (≈ 175 µM), an IC50 ([4]; Homo sapiens, MRC5, 72 h, read-out: IC50 values, MRC-5 cells) of 150 ± 6.32 µg/mL (≈ 246 µM) and a viability at 24 h, 50 μg/mL [7] of 80.9 ± 8.46%. It also gave a viability at 24 h, 100 μg/mL [7] of 54.7 ± 7.45%, a viability at 24 h, 150 μg/mL [7] of 44.9 ± 5.58% and a viability at 48 h, 50 μg/mL [7] of 78 ± 9.3%. For the same molecule, the viability at 48 h, 100 μg/mL [7] was 53.9 ± 9.19%, the viability at 48 h, 150 μg/mL [7] was 47.5 ± 2.05% and the viability at 72 h, 50 μg/mL [7] was 86.7 ± 1.38%. For the same molecule, the viability at 72 h, 100 μg/mL [7] was 71 ± 9.54%, the viability at 72 h, 150 μg/mL [7] was 49.9 ± 8.02% and the “Gap closure (%)” value (A549 cells [5]; A549, 50 μg/mL, 0 h) was 0%. The “Gap closure (%)” value (A549 cells [5]; A549, 50 μg/mL, 24 h) was 4.88 ± 0.82^a %, the “Gap closure (%)” value (A549 cells [5]; A549, 50 μg/mL, 48 h) was 7.58 ± 1.07^a,b % and the “Gap closure (%)” value (A549 cells [5]; A549, 50 μg/mL, 72 h) was 10.82 ± 1.10^b %. For the same molecule, the “Gap closure (%)” value (A549 cells [5]; A549, 100 μg/mL, 0 h) was 0%, the “Gap closure (%)” value (A549 cells [5]; A549, 100 μg/mL, 24 h) was 3.97 ± 0.26^a % and the “Gap closure (%)” value (A549 cells [5]; A549, 100 μg/mL, 48 h) was 6.08 ± 0.87^a %. For the same molecule, the “Gap closure (%)” value (A549 cells [5]; A549, 100 μg/mL, 72 h) was 8.24 ± 0.67^a,b %, the “Gap closure (%)” value (A549 cells [5]; A549, 150 μg/mL, 0 h) was 0% and the “Gap closure (%)” value (A549 cells [5]; A549, 150 μg/mL, 24 h) was 3.32 ± 0.19^a,b %. The “Gap closure (%)” value (A549 cells [5]; A549, 150 μg/mL, 48 h) was 5.32 ± 0.64^a % and the “Gap closure (%)” value (A549 cells [5]; A549, 150 μg/mL, 72 h) was 6.84 ± 0.55^a,b %.

Reference: publication PMC10568961 (Research in Pharmaceutical Sciences, 2023)
